The text below walks through data of article PMC11092366 (RSC Advances, 2024).

Data set [1] deals with L. donovani DNA topoisomerase I. To be noted: L. donovani DNA topoisomerase I poison; cited from earlier work.
Data set [2] deals with L. infantum MHOM/TN/80/IPT1 promastigotes. Briefly: L. infantum viability assay. The format is cell-based, Leishmania infantum. An outline of the steps:
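Late log/stationary promastigotes, kept in EMTM at 26–28 °C, then RPMI-PY. Plated at 2.5 × 10^6 parasites per mL with 20 μM test compound, 72 h, 26 °C, in duplicate, miltefosine as positive control. Viability by CellTiter 96 aqueous assay gives % inhibition. SI is THP-1 CC50 divided by promastigote IC50. IC50 comes from 20–0.31 μM dilutions, fitted by nonlinear regression with unconstrained Hill slope.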

The nature of data set [3]: Cytotoxicity on PMA-differentiated THP-1 cells. To be noted: human, PMA-differentiated macrophage-like THP-1 cells. The format is cell-based. An outline of the steps:
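Human THP-1 cells grown in RPMI-1640 with 10% heat-inactivated FBS, 2 mM L-glutamine, penicillin and streptomycin at 37 °C, 5% CO2. Seeded at 5 × 10^6 cells per mL and differentiated 48 h with 20 ng mL−1 PMA. After adhesion, exposed to 1:2 dilutions (100 to 3.12 μM), in duplicate, with untreated and miltefosine controls. CellTiter 96 aqueous read-out; CC50 by nonlinear regression, mean and 95% CI.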

`c1ccc2c(Cc3c[nH]c4ccccc34)c[nH]c2c1` [DIM, 3,3′-Diindolylmethane]: the IC50 in data set [1] is 1.2 µM.
With `CCCCCCCCCCCCCCCCOP(=O)([O-])OCC[N+](C)(C)C` [MILT, Miltefosine], the “SI (selectivity index = CC50/IC50)” value in data set [2] (CC50 THP-1 / IC50 L. infantum promastigotes) is recorded as 9.9. In data set [2] (Leishmania infantum, 72 h, read-out: L. infantum IC50 (μM) (95% CI), L. infantum MHOM/TN/80/IPT1 promastigotes, 72 h, mean and 95% CI, duplicate experiments), the IC50 stood at 3.7 µM. Besides, in data set [3], the CC50 was 36.6 µM.

The CC50 is the concentration giving 50% cytotoxicity. Lower therefore signals greater toxicity to the cells.
